# High-throughput results (PubChem)
# Shown are actives, neighbours in structure and some others; about 2% of the full set was active somewhere.
# HTRA1 inhibitor: blocks human HTRA1 serine peptidase | Q92743 | recombinant HTRA1, FP-rhodamine activity-based probe, fluorescence polarization | inhibition, % at 5.96 µM | 0.5% of 340,000 active; in the data active = inhibition above about 36%;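 note: 0% = enzyme with DMSO and 100% = wells lacking enzyme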
# PAD4 inh: inhibitors of human PAD4 | recombinant PAD4, RCA probe fluorescence polarization | Q9UM07 | AID 485272 | 0.41% of 330,000 active | inhibition, % at 6.36 µM;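 active = percent inhibition above a cutoff equal to the mean of all tested compounds plus 3 SD, cut at about 15% in these data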;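 note: 0% = PAD4 with RCA probe and DMSO and 100% = probe without PAD4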
# Target sequence (Q9UM07 whole entry, looked up): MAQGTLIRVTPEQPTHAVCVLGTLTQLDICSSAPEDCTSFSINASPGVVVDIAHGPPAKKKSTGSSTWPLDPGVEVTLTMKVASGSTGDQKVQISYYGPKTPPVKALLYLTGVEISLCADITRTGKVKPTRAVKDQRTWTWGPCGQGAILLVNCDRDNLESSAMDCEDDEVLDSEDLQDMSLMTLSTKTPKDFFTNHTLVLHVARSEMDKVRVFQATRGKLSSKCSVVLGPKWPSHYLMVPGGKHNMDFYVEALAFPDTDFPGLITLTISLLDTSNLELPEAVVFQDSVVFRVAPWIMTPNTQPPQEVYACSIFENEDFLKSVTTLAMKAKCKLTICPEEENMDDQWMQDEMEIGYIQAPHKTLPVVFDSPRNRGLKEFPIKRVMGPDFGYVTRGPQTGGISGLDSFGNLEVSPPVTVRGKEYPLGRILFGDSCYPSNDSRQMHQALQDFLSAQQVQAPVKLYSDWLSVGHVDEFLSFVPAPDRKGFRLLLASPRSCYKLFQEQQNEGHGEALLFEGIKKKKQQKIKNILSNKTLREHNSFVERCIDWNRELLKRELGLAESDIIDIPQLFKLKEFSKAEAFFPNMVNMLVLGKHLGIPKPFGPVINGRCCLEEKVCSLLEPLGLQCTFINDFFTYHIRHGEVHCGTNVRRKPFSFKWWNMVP
# mABHD4 FP: ABHD4 (mouse) inhibition, primary FP screen; purified mABHD4, FP-Rh probe fluorescence polarization; 0.54% of 370,000 active; inhibition, % at 8.92 µM; Q8VD66; AID 720543;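 active = inhibition exceeding the mean over every tested compound plus 3 SD, cut at about 30% in these data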;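 note: 0% = plate median of compound wells and 100% = S159A mutant with DMSO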
#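 Assay system: mouse ABHD4 enzyme, wild type / Also added: fluorescent activity-based probe FP-Rh / Doses: single nominal dose of 8.92 µM, 0.89% DMSO final / Timing: 45 min compound pre-incubation plus 60 min probe step, 25 °C / Signal: FP readout, ex 525 nm / em 598 nm / Control set: S159A mutant/DMSO as 100%, compound-well median as 0%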
# SIAE primary: inhibitors of human sialic acid acetylesterase SIAE; Q9HAT2; SIAE FP-Rh probe binding, fluorescence polarization; inhibition, % at 9.66 µM; 0.69% of 370,000 active;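 active = inhibition above a cutoff: mean of compounds within the control limits plus 3 SD of those, cut at about 17% in these data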;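 note: 0% = plate median of compound wells and 100% = probe without SIAE protein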
# TCR-CD3 inh: human TCR-CD3 binding inhibition. TAMRA-labeled TCR probe fluorescence, biochemical. inhibition, % at 9.4 µM. 0.37% of 360,000 active; in the data active = inhibition above about 19%;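 note: recombinant mutant TCR 2C K166C tagged with TAMRA read by polarization; 0% = receptor in buffer alone and 100% = receptor with positive control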
# TDP2 absorb: TDP2 (human) inhibition, absorbance primary screen. O95551. recombinant TDP2, T5PNP hydrolysis, p-nitrophenol absorbance 415 nm. inhibition, % at 12.8 µM. 0.34% of 370,000 active. AID 720702;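 active = inhibition above the mean of all tested compounds plus 3 SD, set per campaign, cut at about 25% in these data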;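 note: 0% = DMSO with enzyme and 100% = buffer with substrate but no TDP2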
#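 System: recombinant human TDP2 / Amount: 120 nM TDP2 per well / Also added: 5 mM T5PNP chromogenic substrate / Doses: 12.8 µM single point, 1% DMSO / Incubation: 2 h at 37 °C / Detection: p-Nitrophenol epi absorbance / Evaluation: % inhibition relative to enzyme-containing and enzyme-free wells / Repeats: singlicate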
# mABHD4 conf: confirmation of mouse ABHD4 inhibitors | shares compounds with mABHD4 FP | purified mABHD4, FP-Rh probe fluorescence polarization | inhibition, % at 8.92 µM | 55% of 1,800 active;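 active = mean inhibition across replicates above the hit cutoff set in the primary screen, cut at about 30% in these data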;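 note: 0% = wild-type ABHD4 with DMSO and 100% = catalytically dead S159A mutant with DMSO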
# * hit, by the source's call; / = not tested or not shown.
SMILES,HTRA1 inhibitor,PAD4 inh,mABHD4 FP,SIAE primary,TCR-CD3 inh,TDP2 absorb,mABHD4 conf
Cc1cc(C(=O)O[C@@H]2CCC[C@@]3(C(=O)N(Cc4ccccc4)c4ccccc43)[C@H]2NC(=O)CCc2ccccc2)no1,/,/,-6.0,2.9,/,-5.4,/
O=C(O)CCN1Cc2ccccc2C1=O,0.4,-2.6,2.8,1.2,8.9,-5.7,/
CCCc1cc(=O)oc2c(CN3CCCC3)c(O)ccc12,6.5,-4.3,2.6,3.1,0.7,3.2,/
Cn1c2ccccc2c2cc(/C=N/NC(=O)c3ccc(O)cc3O)ccc21,-19.4,-5.1,/,/,/,/,/
COc1cc(OC)cc(C(=O)Nc2nc(CC(=O)NCc3ccc(F)cc3)cs2)c1,-45.4,-4.1,43.4*,-0.4,-8.2,13.1,35.4*
CCOc1ccc(-n2c(SCC(=O)Nc3ccc(S(=O)(=O)Nc4cc(C)nc(C)n4)cc3)nnc2-c2ccc(OC)cc2)cc1,/,/,-20.3,-8.8,/,-6.3,/
COc1cc(Cl)ccc1OCc1cc(C(=O)N2C[C@]3(C)C[C@H]2CC(C)(C)C3)no1,-24.1,3.7,32.4*,-7.4,7.4,-9.9,27.2
Cc1ccnc(Nc2nc(-c3ccc(O)cc3)cs2)c1,16.0,-1.9,7.6,6.7,-5.2,-11.2,/
C=CCN(c1ccccc1C(=O)O)S(=O)(=O)c1ccc(NC(=O)OC)cc1,3.2,3.4,34.6*,-0.2,-3.6,-0.1,-5.7
Nc1[nH]n2c(=O)c3c(nc2c1N=Nc1ccc(Cl)cc1)CCCC3,3.8,-0.6,31.0*,6.6,2.6,4.2,33.5*
CCCCOc1cc(NCc2ccccc2)c2ncn(C(C)C)c2c1,17.4,-11.4,36.9*,11.1,7.5,12.3,90.6*
O=C(C[n+]1cn(C(F)F)c2ccccc21)c1ccc(OC(F)F)cc1,1.7,-6.4,6.3,-8.2,-1.7,10.6,/
Cc1ccc(F)cc1NC(=O)CSc1n[nH]c(N)n1,0.6,1.1,5.7,10.7,-1.7,-0.7,/
CC(=O)Nc1ccc(Nc2nc3ccccc3nc2NS(=O)(=O)c2ccc(Cl)c([N+](=O)[O-])c2)cc1,32.0,/,49.2*,16.3,4.3,7.3,67.7*
O=C1CS/C(=N\N=C\c2ccco2)N1c1ccccc1,12.3,2.1,18.6,9.6,9.9,8.4,/
O=C1OC(c2ccccc2)(c2cc(Br)c(O)c(Br)c2)c2ccccc21 (centres undefined),-6.5,/,35.1*,-1.4,5.5,-3.8,31.7*
COc1ccc(-c2noc(-c3ccc4c(c3)OCO4)n2)cc1,-2.2,0.7,-1.9,-0.6,-2.6,-9.7,/
O=C(Nc1ccc2c(c1)OCCO2)C1CC(O)CN1C(=O)Nc1ccccc1 (centres undefined),10.1,-1.0,-1.2,0.5,3.8,2.4,/
COc1ccc(NC(=O)Nc2nnc(Cc3ccc(F)cc3)s2)cc1,-0.2,/,-8.3,7.8,1.5,-11.5,/
O=c1ccc2cc(O)c(O)cc2o1,2.7,2.0,50.2*,6.2,15.0,9.2,2.3
CCN(CC)S(=O)(=O)c1cccc(C(=O)NCCc2ccccc2)c1,0.6,0.4,-5.5,2.6,3.7,4.0,/
COc1ccc(S(=O)Cc2ccc(C(=O)N3CCN(C(=O)c4ccco4)CC3)o2)cc1 (centres undefined),-0.3,0.0,12.8,-2.8,9.4,6.4,/
Cc1cccc(NC2=C(NC(=O)c3ccccc3)C(=O)c3ccccc3C2=O)c1,9.3,-11.4,15.4,13.4,6.7,-0.6,/
N#C/C(=C\c1ccc(O)c([N+](=O)[O-])c1)c1nc2ccccc2s1,16.5,/,30.3*,-50.1,14.1,-11.5,70.7*
CCN(CC)c1c(C)nc2ccc(C(=O)Nc3cc(-c4ccccc4)ccc3OC)cn12,/,/,52.8*,-0.8,-5.7,-0.6,59.4*
SMILES,HTRA1 inhibitor,PAD4 inh,mABHD4 FP,SIAE primary,TCR-CD3 inh,TDP2 absorb,mABHD4 conf
CC(C)CNC(=O)C1C(=O)Nc2ccccc2C(=O)N1C1CCCCC1 (centres undefined),/,/,2.9,8.7,0.0,2.9,/
NC(=O)c1ccc(NC(=O)COc2cccc3c2CCNC3=O)cc1,-2.7,/,104.9*,-2.2,0.8,6.6,2.4
C=CCS/C(N)=N\N=C\c1cc(Br)cc([N+](=O)[O-])c1O,21.6,-1.1,30.6*,2.0,17.9,-2.4,6.5
N#Cc1c(SCC(=O)Nc2ccc(C(F)(F)F)cc2)sc2c(O)cc(=O)[nH]c12,-21.9,0.3,-2.3,-12.1,-4.1,3.4,/
C[C@@H]1C(=O)N2N=Cc3ccccc3[C@H]2N2N=Cc3ccccc3[C@@H]12,/,/,3.8,-1.0,/,3.1,/
COC/C=C/C1=CC2=CC(=O)C(C)(OC(=O)c3cnc4ccccc4n3)C(=O)C2=CN1Cc1ccccc1 (centres undefined),25.8,5.3,33.9*,14.4,8.1,5.3,13.0
CCc1nc2ccc(C(=O)Nc3cc(-c4ccccc4)ccc3OC)cn2c1N(C)Cc1ccc(Cl)cc1,/,/,3.6,-4.4,-0.9,-12.7,/
N#Cc1cccc(NC(=O)O[C@@H]2CC[C@@]34CCCN3C(=O)CCC[C@H]4C2)c1,/,/,-3.1,-7.7,/,-2.0,/
CCc1ccccc1N=Nc1c(N)[nH]n(-c2ccccc2)c1=O,/,/,34.0*,11.5,/,-2.6,45.0*
Cc1cc(C)n(-c2ccc(C(=O)NCC(c3ccco3)N3CCCC3)cc2)n1 (centres undefined),-1.9,0.4,-14.2,4.4,-8.4,-13.6,/
COc1ccc(NC(=O)CN(C)S(=O)(=O)c2ccc(Cl)cc2)cn1,-0.9,2.8,-0.4,0.9,-1.0,-0.6,/
CCOC(=O)CSc1nc(Nc2ccc3c(c2)OCO3)c2ccccc2n1,-8.5,-1.6,40.0*,9.4,-0.8,10.3,32.4*
CC(=O)Nc1ccc(S(=O)(=O)Nc2nc3ccccc3nc2Nc2ccc(N)cc2)cc1,15.0,0.4,40.0*,1.1,-1.6,-13.5,23.5
CC(=O)Oc1ccc2c(=O)c(Oc3ccccc3)c(C)oc2c1OC(C)=O,33.6,5.2,41.9*,-6.3,-5.6,1.5,-8.3
COc1ccc(CC(=O)N(C)Cc2ccc(OC(F)F)cc2)cc1S(=O)(=O)N1CCOCC1,1.3,/,-5.8,-6.2,-4.3,-14.6,/
CCn1c(C)nc2cc(C(=O)N/N=C/c3ccc(O)c(O)c3O)ccc21,31.8,/,35.2*,9.3,65.6*,-9.5,44.4*
O=C1c2ccccc2C(=O)N1c1ccccc1,-3.5,/,3.9,6.1,-3.7,0.4,/
